Reference: ChEMBL document CHEMBL1139845, “Synthesis and biological evaluation of novel 1-deoxy-1-[6-[((hetero)arylcarbonyl)hydrazino]- 9H-purin-9-yl]-N-ethyl-beta-D-ribofuranuronamide derivatives as useful templates for the development of A2B adenosine receptor agonists” (J Med Chem, 2007)

Columns and labels:
Adenosine receptor A2a = Adenosine receptor A2a (Homo sapiens, UniProt P29274); assay: Displacement of [3H]CGS-21680 from human adenosine A2A receptor expressed in CHO cells; assay type: cell-based
Adenosine receptor A2a, sequence (P29274 whole entry): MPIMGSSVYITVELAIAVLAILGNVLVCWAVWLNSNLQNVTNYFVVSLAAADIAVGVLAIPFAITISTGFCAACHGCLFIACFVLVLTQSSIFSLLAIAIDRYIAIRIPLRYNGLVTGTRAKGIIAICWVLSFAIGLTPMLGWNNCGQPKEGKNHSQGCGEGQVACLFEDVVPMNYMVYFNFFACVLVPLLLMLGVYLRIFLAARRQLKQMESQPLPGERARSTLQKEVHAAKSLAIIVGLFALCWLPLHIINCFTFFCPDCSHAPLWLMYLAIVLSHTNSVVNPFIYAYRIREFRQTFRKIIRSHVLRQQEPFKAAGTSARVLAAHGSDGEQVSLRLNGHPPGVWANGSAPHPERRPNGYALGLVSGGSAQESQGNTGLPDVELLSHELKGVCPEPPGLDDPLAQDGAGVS

Adenosine receptor A1 = target: T1, Adenosine receptor A1 (Homo sapiens, UniProt P30542); assay: (§1) Displacement of [3H]CHA from human adenosine A1 receptor expressed in CHO cells; assay type: cell-based
T1 sequence (P30542 whole entry): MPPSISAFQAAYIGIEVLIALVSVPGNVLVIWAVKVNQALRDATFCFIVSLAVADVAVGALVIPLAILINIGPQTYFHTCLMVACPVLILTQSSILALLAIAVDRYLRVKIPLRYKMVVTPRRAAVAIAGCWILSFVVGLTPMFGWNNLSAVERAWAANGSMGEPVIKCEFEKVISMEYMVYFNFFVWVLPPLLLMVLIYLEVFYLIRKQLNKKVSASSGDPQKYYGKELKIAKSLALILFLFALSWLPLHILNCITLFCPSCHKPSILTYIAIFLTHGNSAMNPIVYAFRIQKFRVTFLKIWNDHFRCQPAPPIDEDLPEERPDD
Method in brief: (§2)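 Membranes from hA1 CHO cells, 50 µg protein/assay, pretreated with adenosine deaminase. Incubated with 1 nM [³H]CHA in 50 mM Tris-HCl pH 7.4 at 6–8 concentrations, 150 min at 25 °C. Nonspecific binding defined with 10 µM CHA. GF/B filtration and scintillation counting. Ki obtained by Cheng–Prusoff. Mean ± SEM of 3–4 experiments in duplicate.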

Adenosine receptor A3 = target: T2, Adenosine receptor A3 (Homo sapiens, UniProt P0DMS8); assay: (§3) Displacement of [125I]AB-MECA from human adenosine A3 receptor expressed in CHO cells; assay type: cell-based
T2 sequence (P0DMS8 whole entry): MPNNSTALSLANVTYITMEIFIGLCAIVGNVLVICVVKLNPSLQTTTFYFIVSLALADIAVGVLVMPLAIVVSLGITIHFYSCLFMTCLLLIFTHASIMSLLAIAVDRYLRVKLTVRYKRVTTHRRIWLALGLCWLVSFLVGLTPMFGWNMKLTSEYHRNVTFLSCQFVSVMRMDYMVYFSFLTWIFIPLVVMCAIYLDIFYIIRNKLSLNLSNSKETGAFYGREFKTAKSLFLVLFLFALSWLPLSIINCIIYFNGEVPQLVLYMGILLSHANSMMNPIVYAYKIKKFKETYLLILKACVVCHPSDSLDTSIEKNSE
Method in brief: (§4)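 Membranes from CHO cells expressing hA3, 50 µg protein/assay, pretreated with adenosine deaminase. Incubated with [¹²⁵I]AB-MECA in 50 mM Tris-HCl, 10 mM MgCl₂, 1 mM EDTA, pH 7.4, at 6–8 concentrations of test compound, 60 min at 37 °C. Nonspecific binding defined with 1 µM AB-MECA. GF/B filtration. Ki obtained by Cheng–Prusoff. Mean ± SEM of 3–4 experiments in duplicate.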

[1] = target: T3, Adenosine receptor A3 (Homo sapiens) (UniProt P0DMS8); assay: as §3; assay type: cell-based; method in brief: as §4
T3 sequence (whole entry): T2 sequence (P0DMS8 whole entry)

Adenosine receptor A2b = target: T4, Adenosine receptor A2b (Homo sapiens, UniProt P29275); assay: (§5) Activity at human adenosine A2B receptor expressed in CHO cells assessed as stimulation of cAMP levels; assay type: functional, cell-based
T4 sequence (P29275 whole entry): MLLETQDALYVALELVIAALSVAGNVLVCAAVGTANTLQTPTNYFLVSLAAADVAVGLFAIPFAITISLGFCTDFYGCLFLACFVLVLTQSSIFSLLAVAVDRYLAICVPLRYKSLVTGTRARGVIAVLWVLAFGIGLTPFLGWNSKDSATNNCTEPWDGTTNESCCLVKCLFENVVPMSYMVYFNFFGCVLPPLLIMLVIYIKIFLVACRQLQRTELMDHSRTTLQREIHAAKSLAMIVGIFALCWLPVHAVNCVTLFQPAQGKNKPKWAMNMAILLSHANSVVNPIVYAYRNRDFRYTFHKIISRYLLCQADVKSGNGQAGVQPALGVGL
Method in brief: (§6)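 Whole CHO cells transfected with human A2B (1 × 10⁶ cells/assay), preincubated 10 min at 37 °C with adenosine deaminase 2 IU/mL and Ro 20-1724 as PDE inhibitor. Ligands (1 nM to 10 µM) were then added for 5 min. Stopped with cold 6% TCA and ether-extracted. cAMP measured by competition binding to bovine adrenal binding protein with [³H]cAMP. Mean ± SEM of 3–4 experiments in duplicate.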

[2] = target: T5, Adenosine receptor A2b (Homo sapiens) (UniProt P29275); assay: as §5; assay type: functional, cell-based; set-up: concentration or dose not given beside the values; method in brief: as §6
T5 sequence (whole entry): T4 sequence (P29275 whole entry)

[3] = target: T6, Adenosine receptor A1 (Homo sapiens) (UniProt P30542); assay: as §1; assay type: cell-based; method in brief: as §2
T6 sequence (whole entry): T1 sequence (P30542 whole entry)

SMILES | Ki (Adenosine receptor A2a) [µM] | Ki (Adenosine receptor A1) [µM] | Ki (Adenosine receptor A3) [µM] | Activity [1] [%] | EC50 (Adenosine receptor A2b) [µM] | Activity [2] [%] | Activity (Adenosine receptor A2a) [%] | Activity [3] [%] | Activity ([2]; filed as agonist)
CCNC(=O)[C@H]1O[C@@H](n2cnc3c(NNC(=O)c4ccc(C)s4)nc(Cl)nc32)[C@H](O)[C@@H]1O | 4.1 | 2.6 | > 5 | 17 |  |  |  |  | 
CCNC(=O)[C@H]1O[C@@H](n2cnc3c(NNC(=O)c4ccsc4)nc(Cl)nc32)[C@H](O)[C@@H]1O | 3.3 |  | > 5 | 18 |  |  |  |  | 
CCNC(=O)[C@H]1O[C@@H](n2cnc3c(NNC(=O)c4ccc(C)s4)ncnc32)[C@H](O)[C@@H]1O | 2.1 | 1.1 | > 5 | 19 |  |  |  |  | 
CCNC(=O)[C@H]1O[C@@H](n2cnc3c(NNC(=O)c4ccc(Br)o4)ncnc32)[C@H](O)[C@@H]1O | 1.2 | 0.78 | > 5 | 13 | 0.369 |  |  |  | 
CCNC(=O)[C@H]1O[C@@H](n2cnc3c(NNC(=O)c4ccc[nH]4)nc(Cl)nc32)[C@H](O)[C@@H]1O | 3.2 |  | > 5 | 11 |  |  |  |  | 
CCNC(=O)[C@H]1O[C@@H](n2cnc3c(NNC(=O)c4ccc(C)o4)ncnc32)[C@H](O)[C@@H]1O | 1.6 |  | > 5 | 15 |  |  |  |  | 
CCNC(=O)[C@H]1O[C@@H](n2cnc3c(NNC(=O)c4cc(C)on4)nc(Cl)nc32)[C@H](O)[C@@H]1O | > 5 | > 5 | > 5 | 16 | > 5 | 21 | 3 | 7 | 
CCNC(=O)[C@H]1O[C@@H](n2cnc3c(NNC(=O)c4cc(-c5ccccc5)on4)nc(Cl)nc32)[C@H](O)[C@@H]1O | > 5 | > 5 | > 5 | 15 | > 5 | 24 | 2 | 5 | 
CCNC(=O)[C@H]1O[C@@H](n2cnc3c(NNC(=O)c4ccco4)nc(Cl)nc32)[C@H](O)[C@@H]1O | 4.95 | 3.5 | > 5 | 26 |  |  |  |  | 
CCNC(=O)[C@H]1O[C@@H](n2cnc3c(NNC(=O)c4nc([N+](=O)[O-])cn4C)ncnc32)[C@H](O)[C@@H]1O | > 5 | > 5 | > 5 | 11 | > 5 | 14 | 12 | 7 | 
CCNC(=O)[C@H]1O[C@@H](n2cnc3c(NNC(=O)Cc4cccs4)nc(Cl)nc32)[C@H](O)[C@@H]1O |  |  | 0.025 |  |  |  |  |  | 
CCNC(=O)[C@H]1O[C@@H](n2cnc3c(NNC(=O)c4sccc4C)nc(Cl)nc32)[C@H](O)[C@@H]1O | 3.8 | 1.6 | > 5 | 9 |  |  |  |  | 
CCNC(=O)[C@H]1O[C@@H](n2cnc3c(NNC(=O)c4cccs4)nc(Cl)nc32)[C@H](O)[C@@H]1O | 1.7 |  | > 5 | 12 |  |  |  |  | 

Further lines, results first:

Ki (Adenosine receptor A2a) [µM] | Ki (Adenosine receptor A1) [µM] | Ki (Adenosine receptor A3) [µM] | Activity [1] [%] | EC50 (Adenosine receptor A2b) [µM] | Activity [2] [%] | Activity (Adenosine receptor A2a) [%] | Activity [3] [%] | Activity ([2]; filed as agonist) | SMILES
> 5 | > 5 | > 5 | 20 | > 5 | 6 | 8 | 5 |  | CCNC(=O)[C@H]1O[C@@H](n2cnc3c(NNC(=O)c4ccc(Cl)cc4)ncnc32)[C@H](O)[C@@H]1O
> 5 | > 5 | > 5 | 45 | > 5 | 5 | 40 | 37 |  | CCNC(=O)[C@H]1O[C@@H](n2cnc3c(NNC(=O)c4ccccc4)nc(Cl)nc32)[C@H](O)[C@@H]1O
> 5 | > 5 | > 5 | 17 | > 5 | 9 | 7 | 11 |  | CCNC(=O)[C@H]1O[C@@H](n2cnc3c(NNC(=O)c4cccnc4)ncnc32)[C@H](O)[C@@H]1O
1.55 | 1.05 | > 5 | 23 |  |  |  |  | Agonist | CCNC(=O)[C@H]1O[C@@H](n2cnc3c(NNC(=O)c4ccco4)ncnc32)[C@H](O)[C@@H]1O
> 5 | > 5 | > 5 | 8 | > 5 | 10 | 18 | 35 |  | CCNC(=O)[C@H]1O[C@@H](n2cnc3c(NNC(=O)c4ccccc4)ncnc32)[C@H](O)[C@@H]1O
